Measured values: ChEMBL document CHEMBL1151692, “Substituted hippurates and hippurate analogs as substrates and inhibitors of peptidylglycine alpha-hydroxylating monooxygenase (PHM)” (Bioorg Med Chem, 2008)
Activity calls are given as the source filed them. The rule behind the calls is not given here.

Assays:
DU-145 [1] = assay: Antiproliferative activity against human DU145 cells at 10 uM after 48 hrs by trypan blue assay; type: functional, cell-based
How it was run: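 DU 145 cells plated at 50,000 per well, allowed 24 h to adhere, then given medium containing 10 μM 4-HPR as positive control. Viable cells counted by trypan blue exclusion on a hemacytometer, with growth read at 48 h.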

[2] = target: peptidylglycine alpha-amidating monooxygenase (Rattus norvegicus) (UniProt P14925); assay: Inhibition of rat peptidylamidoglycolate lyase assessed as ascorbate-independent dealkylation of alpha-hydroxy-hipurate; set-up: concentration or dose not given beside the values; conditions: concentration not given here
[3] = target: T1, Peptidylglycine alpha-amidating monooxygenase (Rattus norvegicus) (UniProt P14925); assay: Inhibition of rat recombinant peptidylglycine alpha-amidating monooxygenase in presence of DMSO
T1 sequence (whole entry): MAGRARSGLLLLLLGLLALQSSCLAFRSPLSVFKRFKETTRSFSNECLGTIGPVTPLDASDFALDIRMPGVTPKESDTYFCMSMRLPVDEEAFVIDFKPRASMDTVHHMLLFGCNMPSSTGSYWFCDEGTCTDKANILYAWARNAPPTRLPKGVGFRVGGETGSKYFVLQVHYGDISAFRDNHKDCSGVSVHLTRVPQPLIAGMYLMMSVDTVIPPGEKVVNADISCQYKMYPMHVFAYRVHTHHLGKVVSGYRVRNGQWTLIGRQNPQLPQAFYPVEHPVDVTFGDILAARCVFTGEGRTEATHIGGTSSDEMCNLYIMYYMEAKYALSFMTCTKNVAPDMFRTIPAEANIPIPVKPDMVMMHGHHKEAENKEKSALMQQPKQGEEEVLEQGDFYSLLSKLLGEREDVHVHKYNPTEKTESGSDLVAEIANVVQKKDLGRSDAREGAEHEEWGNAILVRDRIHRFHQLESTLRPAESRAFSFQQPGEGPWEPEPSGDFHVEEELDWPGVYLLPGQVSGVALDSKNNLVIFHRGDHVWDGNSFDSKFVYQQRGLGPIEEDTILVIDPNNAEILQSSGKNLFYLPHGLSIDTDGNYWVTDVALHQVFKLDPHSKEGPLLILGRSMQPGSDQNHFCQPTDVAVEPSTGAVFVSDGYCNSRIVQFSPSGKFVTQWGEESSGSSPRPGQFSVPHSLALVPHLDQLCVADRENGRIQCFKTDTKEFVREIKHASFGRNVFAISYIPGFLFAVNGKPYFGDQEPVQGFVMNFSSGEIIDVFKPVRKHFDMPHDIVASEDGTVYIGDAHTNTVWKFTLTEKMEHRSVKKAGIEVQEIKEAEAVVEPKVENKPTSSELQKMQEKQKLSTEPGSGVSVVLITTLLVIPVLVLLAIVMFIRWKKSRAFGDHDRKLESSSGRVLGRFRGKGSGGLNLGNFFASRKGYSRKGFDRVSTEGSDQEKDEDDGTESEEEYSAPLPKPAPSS

[4] = target: T1, Peptidylglycine alpha-amidating monooxygenase (Rattus norvegicus); assay: Inhibition of rat recombinant peptidylglycine alpha-amidating monooxygenase assessed as inhibition of N-dansyl-Tyr-Val-Gly amidation
DU-145 [5] = assay: Antiproliferative activity against human DU145 cells at greater than 500 uM by trypan blue assay; type: functional, cell-based
[6] = target: T1, Peptidylglycine alpha-amidating monooxygenase (Rattus norvegicus); assay: Inhibition of recombinant rat peptidylglycine alpha-amidating monooxygenase assessed as inhibition of oxygen consumption at 28 mM
[7] = target: T1, Peptidylglycine alpha-amidating monooxygenase (Rattus norvegicus); assay: Inhibition of recombinant rat peptidylglycine alpha-amidating monooxygenase assessed as inhibition of oxygen consumption of N-octanoylglycine at 28 mM
How it was run: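 Recombinant type A rat medullary thyroid carcinoma bifunctional PAM (15–50 μg) added to 100 mM MES/NaOH pH 6.0, 30 mM NaCl, 1% ethanol, 0.001% Triton X-100, 10 μg/mL catalase, 1.0 μM Cu(NO3)2, ascorbate, 200 μM N-octanoylglycine as substrate, and 28 mM test compound. The read-out is the initial rate of O2 consumption on an oxygen monitor at 37 °C.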

[8] = target: T1, Peptidylglycine alpha-amidating monooxygenase (Rattus norvegicus); assay: Inhibition of rat recombinant peptidylglycine alpha-amidating monooxygenase assessed as inhibition of oxygen consumption at 0.9 mM
DU-145 [9] = assay: Antiproliferative activity against human DU145 cells at 100 uM by trypan blue assay; type: functional
[10] = substrate: COc1ccc(C(=O)NCC(=O)O)cc1; assay: (§1) Activity of rat recombinant peptidylglycine alpha-amidating monooxygenase assessed as stimulation of oxygen consumption
[11] = substrate: O=C(O)CNC(=O)c1ccco1; assay: as §1
[12] = substrate: CCc1ccc(C(=O)NCC(=O)O)cc1; assay: as §1
[13] = substrate: O=C(O)CNC(=O)c1ccc(C(F)(F)F)cc1; assay: as §1
[14] = substrate: C[C@@H](NC(=O)c1ccccc1)C(=O)O; assay: as §1
[15] = substrate: O=C(O)CNC(=O)CNC(=O)c1ccc([N+](=O)[O-])cc1; assay: as §1
[16] = substrate: Nc1ccc(C(=O)NCC(=O)O)cc1; assay: as §1
[17] = substrate: Cc1ccccc1C(=O)NCC(=O)O; assay: as §1
[18] = substrate: O=C(O)CNC(=O)CCCCCCCc1ccccc1; assay: as §1
[19] = substrate: Cc1cccc(C(=O)NCC(=O)O)c1; assay: as §1
[20] = substrate: O=C(O)CNC(=O)C1CC1c1ccccc1; assay: as §1
[21] = substrate: O=C(O)CNC(=O)Nc1ccccc1; assay: as §1
[22] = substrate: O=C(O)CNC(=O)/C=C/c1ccco1; assay: as §1
[23] = substrate: CCCc1ccc(C(=O)NCC(=O)O)cc1; assay: as §1
[24] = substrate: O=C(O)CNC(=O)OCc1ccccc1; assay: as §1
[25] = substrate: O=C(O)CNC(=O)c1ccc(Cl)cc1; assay: as §1
[26] = substrate: O=C(O)CNC(=O)c1ccc([N+](=O)[O-])cc1; assay: as §1
[27] = substrate: O=C(O)CNC(=O)/C=C/c1ccccc1; assay: as §1
[28] = substrate: O=C(O)CNC(=O)c1ccc(O)cc1; assay: as §1
[29] = substrate: O=C(O)CNC(=O)CNC(=O)CCl; assay: as §1
[30] = substrate: O=C(O)CNC(=O)[C@@H]1CCC(=O)N1; assay: as §1
[31] = substrate: Nc1ccccc1C(=O)NCC(=O)O; assay: as §1
[32] = substrate: O=C(O)CNC(=S)CCc1ccccc1; assay: as §1
[33] = substrate: O=C(O)CNC(=O)c1cccc(Cl)c1; assay: as §1
[34] = substrate: O=C(O)CNC(=S)Cc1ccccc1; assay: as §1
[35] = substrate: O=C(O)CNC(=O)c1ccccc1I; assay: as §1
[36] = substrate: O=C(O)CNC(=O)CCc1ccccc1; assay: as §1
[37] = substrate: O=C(O)CNC(=O)CNC(=O)c1ccccc1; assay: as §1
[38] = substrate: O=C(O)CNC(=O)SCc1ccccc1; assay: as §1
[39] = substrate: O=C(O)CNC(=O)CCCCc1ccccc1; assay: as §1
[40] = substrate: O=C(O)CNC(=O)CCCCCc1ccccc1; assay: as §1
[41] = substrate: O=C(O)CNC(=O)c1ccc(Br)cc1; assay: as §1
[42] = substrate: O=C(O)CNC(=O)CNC(=O)CNC(=O)c1ccccc1; assay: as §1
[43] = substrate: O=C(O)CNC(=O)c1ccccc1O; assay: as §1
[44] = substrate: Cc1ccc(C(=O)NCC(=O)O)cc1; assay: as §1

CC1=C(/C=C/C(C)=C/C=C/C(C)=C/C(=O)Nc2ccc(O)cc2)C(C)(C)CCC1
Activity (DU-145 [1]): Active

O=C(O)CSC(=S)Cc1ccccc1
inhibition [2]: < 5%
Kis [3]: 13 µM
Kis [4]: 7.9 µM
Activity (DU-145 [5]): Active

O=C(NCP(=O)(O)O)c1cccnc1
inhibition [2]: < 5%
Activity [6]: Active
Activity [7]: inactive
Activity [8]: Active

CCOC(=O)CSC(=S)c1ccc(C)cc1
inhibition [2]: < 5%
inhibition at 100 µM (DU-145 [9]): ≤ 10%

B1: Peptidylglycine alpha-amidating monooxygenase (Rattus norvegicus), P14925 (protein)
chain: MAGRARSGLLLLLLGLLALQSSCLAFRSPLSVFKRFKETTRSFSNECLGTIGPVTPLDASDFALDIRMPGVTPKESDTYFCMSMRLPVDEEAFVIDFKPRASMDTVHHMLLFGCNMPSSTGSYWFCDEGTCTDKANILYAWARNAPPTRLPKGVGFRVGGETGSKYFVLQVHYGDISAFRDNHKDCSGVSVHLTRVPQPLIAGMYLMMSVDTVIPPGEKVVNADISCQYKMYPMHVFAYRVHTHHLGKVVSGYRVRNGQWTLIGRQNPQLPQAFYPVEHPVDVTFGDILAARCVFTGEGRTEATHIGGTSSDEMCNLYIMYYMEAKYALSFMTCTKNVAPDMFRTIPAEANIPIPVKPDMVMMHGHHKEAENKEKSALMQQPKQGEEEVLEQGDFYSLLSKLLGEREDVHVHKYNPTEKTESGSDLVAEIANVVQKKDLGRSDAREGAEHEEWGNAILVRDRIHRFHQLESTLRPAESRAFSFQQPGEGPWEPEPSGDFHVEEELDWPGVYLLPGQVSGVALDSKNNLVIFHRGDHVWDGNSFDSKFVYQQRGLGPIEEDTILVIDPNNAEILQSSGKNLFYLPHGLSIDTDGNYWVTDVALHQVFKLDPHSKEGPLLILGRSMQPGSDQNHFCQPTDVAVEPSTGAVFVSDGYCNSRIVQFSPSGKFVTQWGEESSGSSPRPGQFSVPHSLALVPHLDQLCVADRENGRIQCFKTDTKEFVREIKHASFGRNVFAISYIPGFLFAVNGKPYFGDQEPVQGFVMNFSSGEIIDVFKPVRKHFDMPHDIVASEDGTVYIGDAHTNTVWKFTLTEKMEHRSVKKAGIEVQEIKEAEAVVEPKVENKPTSSELQKMQEKQKLSTEPGSGVSVVLITTLLVIPVLVLLAIVMFIRWKKSRAFGDHDRKLESSSGRVLGRFRGKGSGGLNLGNFFASRKGYSRKGFDRVSTEGSDQEKDEDDGTESEEEYSAPLPKPAPSS
Km [10]: 820 µM
Km [11]: 2700 µM
Km [12]: 1200 µM
Km [13]: 770 µM
Km [14]: 84000 µM
Km [15]: 110 µM
Km [16]: 2600 µM
Km [17]: 4300 µM
Km [18]: 100 µM
Km [19]: 1400 µM
Km [20]: 900 µM
Km [21]: 360 µM
Km [22]: 1200 µM
Km [23]: 1200 µM
Km [24]: 590 µM
Km [25]: 620 µM
Km [26]: 470 µM
Km [27]: 230 µM
Km [28]: 1700 µM
Km [29]: 420 µM
Km [30]: 310 µM
Km [31]: 1400 µM
Km [32]: 38 µM
Km [33]: 2200 µM
Km [34]: 24 µM
Km [35]: 3400 µM
Km [36]: 940 µM
Km [37]: 78 µM
Km [38]: 59 µM
Km [39]: 150 µM
Km [40]: 51 µM
Km [41]: 520 µM
Km [42]: 310 µM
Km [43]: 860 µM
Km [44]: 1800 µM
